Source: ChEMBL document CHEMBL1154842, “Synthesis, radiolabeling, and biological evaluation of (R)- and (S)-2-amino-3-[(18)F]fluoro-2-methylpropanoic acid (FAMP) and (R)- and (S)-3-[(18)F]fluoro-2-methyl-2-N-(methylamino)propanoic acid (NMeFAMP) as potential PET radioligands for imaging brain tumors” (J Med Chem, 2010)
Each block holds one molecule with its values, some of them ahead of it.

Assays:
9L [1] = experiment: Cellular uptake in rat 9L cells assessed as inhibition of uptake at 5 uCi measured […] by gamma counting in presence of system L transport inhibitor BCH relative to control; assay type: ADME, cell-based; set-up: scale not given: the % may be the effect or the level left
How it was run: (§1)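 9L rat gliosarcoma cells, grown in DMEM with 10% FCS, were trypsinised and washed in HBSS. About 5×10^5 cells were incubated with 5 μCi tracer in amino-acid-free HBSS for 30 min at 37 °C, with or without 10 mM final BCH, MeAIB or ACS (3.3 mM each Ala/Cys/Ser). Cells were washed cold, gamma-counted and decay-corrected. Inhibition is percent of control; triplicates, one-way ANOVA.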

9L [2] = experiment: Cellular uptake in rat 9L cells assessed as inhibition of uptake at 5 uCi measured […] by gamma counting in presence of system A transport inhibitor MeAIB relative to control; assay type: ADME, cell-based; set-up: scale not given: the % may be the effect or the level left; how it was run: as §1
9L [3] = experiment: Cellular uptake in rat 9L cells at 5 uCi measured […] by gamma counting in presence of system L transport inhibitor BCH; assay type: ADME, cell-based
How it was run: (§2)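 9L rat gliosarcoma cells (DMEM, 10% FCS, 37 °C, 5% CO2) were trypsinised and washed in HBSS. About 5×10^5 cells took up 5 μCi tracer for 30 min in 0.1 mL amino acid-free HBSS, with inhibitor at 10 mM final (ACS: 3.3 mM each of alanine, cysteine, serine). Cells were spun and rinsed twice with ice-cold HBSS, then gamma counted with decay correction. Triplicates; uptake is % ID per 5×10^5 cells.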

9L [4] = experiment: Cellular uptake in rat 9L cells at 5 uCi measured […] by gamma counting; assay type: ADME, cell-based
How it was run: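 9L rat gliosarcoma cells, grown in DMEM with 10% FCS, were trypsinised and washed in HBSS. About 5×10^5 cells were exposed to 5 μCi tracer in amino-acid-free HBSS for 30 min at 37 °C, 5% CO2, then centrifuged and rinsed twice with ice-cold HBSS. Cells were gamma-counted and decay-corrected, with uptake reported as % of initial dose per 5×10^5 cells ± SD, n=3.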

9L [5] = experiment: Cellular uptake in rat 9L cells assessed as inhibition of uptake at 5 uCi measured […] by gamma counting in presence of system ASC transport inhibitor ACS relative to control; assay type: ADME, cell-based; set-up: scale not given: the % may be the effect or the level left; how it was run: as §1
9L [6] = experiment: Cellular uptake in rat 9L cells at 5 uCi measured per 0.5 million cells by gamma counting in presence of system ASC transport inhibitor ACS
9L [7] = experiment: Cellular uptake in rat 9L cells at 5 uCi measured […] by gamma counting in presence of system A transport inhibitor MeAIB; assay type: ADME, cell-based; how it was run: as §2
Heart [8] = experiment: Biodistribution in heart of Fischer 344 rat bearing rat 9L cells at 20 uCi, iv after 60 mins; assay type: ADME, organism-based; details: in vivo, 1 h
How it was run: (§3)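 Male Fischer 344 rats (200–250 g) carrying intracranial 9L gliosarcoma (5×10^4 cells implanted stereotactically, 10–12 days growth), under ketamine:xylazine anaesthesia. About 20 μCi tracer in 0.5 mL sterile saline given via tail-vein catheter. Groups of 4–5 were killed by intracardiac KCl at 15 (NMeFAMP only), 30, 60 or 120 min. Tissues were weighed and gamma-counted, decay-corrected, and reported as %ID/g, mean ± SD.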

Blood [9] = experiment: Biodistribution in blood of Fischer 344 rat bearing rat 9L cells at 20 uCi, iv after 30 mins; assay type: ADME, organism-based; details: in vivo, 0.5 h; how it was run: as §3
Spleen [10] = experiment: Biodistribution in spleen of Fischer 344 rat bearing rat 9L cells at 20 uCi, iv after 30 mins; assay type: ADME, organism-based; details: in vivo, 0.5 h; how it was run: as §3
Muscle tissue [11] = experiment: Biodistribution in muscle of Fischer 344 rat bearing rat 9L cells at 20 uCi, iv after 60 mins; assay type: ADME, organism-based; details: in vivo, 1 h; how it was run: as §3
Lung [12] = experiment: Biodistribution in lung of Fischer 344 rat bearing rat 9L cells at 20 uCi, iv after 30 mins; assay type: ADME, organism-based; details: in vivo, 0.5 h; how it was run: as §3
Bone [13] = experiment: Biodistribution in bone of Fischer 344 rat bearing rat 9L cells at 20 uCi, iv after 30 mins; assay type: ADME, organism-based, Bone element; details: in vivo, 0.5 h; how it was run: as §3
[14] = Biodistribution in testis of Fischer 344 rat bearing rat 9L cells at 20 uCi, iv after 120 mins; assay type: ADME, organism-based; details: in vivo, 2 h; how it was run: as §3
[15] = Biodistribution in tumor of Fischer 344 rat bearing rat 9L cells at 20 uCi, iv after 30 mins; details: in vivo, 0.5 h
Bone [16] = experiment: Biodistribution in bone of Fischer 344 rat bearing rat 9L cells at 20 uCi, iv after 60 mins; assay type: ADME, organism-based, Bone element; details: in vivo, 1 h; how it was run: as §3
Pancreas [17] = experiment: Biodistribution in pancreas of Fischer 344 rat bearing rat 9L cells at 20 uCi, iv after 60 mins; assay type: ADME, organism-based; details: in vivo, 1 h; how it was run: as §3
Pancreas [18] = experiment: Biodistribution in pancreas of Fischer 344 rat bearing rat 9L cells at 20 uCi, iv after 30 mins; assay type: ADME, organism-based; details: in vivo, 0.5 h; how it was run: as §3
Brain = experiment: Biodistribution in brain of Fischer 344 rat bearing rat 9L cells at 20 uCi, iv after 30 mins; details: in vivo, 0.5 h
Spleen [19] = experiment: Biodistribution in spleen of Fischer 344 rat bearing rat 9L cells at 20 uCi, iv after 120 mins; assay type: ADME, organism-based; details: in vivo, 2 h; how it was run: as §3
[20] = Biodistribution in testis of Fischer 344 rat bearing rat 9L cells at 20 uCi, iv after 60 mins; assay type: ADME, organism-based; details: in vivo, 1 h; how it was run: as §3
[21] = Biodistribution in testis of Fischer 344 rat bearing rat 9L cells at 20 uCi, iv after 30 mins; assay type: ADME, organism-based; details: in vivo, 0.5 h; how it was run: as §3
Spleen [22] = experiment: Biodistribution in spleen of Fischer 344 rat bearing rat 9L cells at 20 uCi, iv after 60 mins; assay type: ADME, organism-based; details: in vivo, 1 h; how it was run: as §3
Bone [23] = experiment: Biodistribution in bone of Fischer 344 rat bearing rat 9L cells at 20 uCi, iv after 120 mins; assay type: ADME, organism-based, Bone element; details: in vivo, 2 h; how it was run: as §3
[24] = Biodistribution in tumor of Fischer 344 rat bearing rat 9L cells at 20 uCi, iv after 30 mins; assay type: ADME, organism-based, Neoplasm; details: in vivo, 0.5 h; how it was run: as §3
Liver [25] = experiment: Biodistribution in liver of Fischer 344 rat bearing rat 9L cells at 20 uCi, iv after 60 mins; assay type: ADME, organism-based; details: in vivo, 1 h; how it was run: as §3
Muscle tissue [26] = experiment: Biodistribution in muscle of Fischer 344 rat bearing rat 9L cells at 20 uCi, iv after 120 mins; assay type: ADME, organism-based; details: in vivo, 2 h; how it was run: as §3
[27] = rat, in vivo, iv, 1 h
Heart [28] = experiment: Biodistribution in heart of Fischer 344 rat bearing rat 9L cells at 20 uCi, iv after 30 mins; assay type: ADME, organism-based; details: in vivo, 0.5 h; how it was run: as §3
Lung [29] = experiment: Biodistribution in lung of Fischer 344 rat bearing rat 9L cells at 20 uCi, iv after 60 mins; assay type: ADME, organism-based; details: in vivo, 1 h; how it was run: as §3
Muscle tissue [30] = experiment: Biodistribution in muscle of Fischer 344 rat bearing rat 9L cells at 20 uCi, iv after 30 mins; assay type: ADME, organism-based; details: in vivo, 0.5 h; how it was run: as §3
Liver [31] = experiment: Biodistribution in liver of Fischer 344 rat bearing rat 9L cells at 20 uCi, iv after 120 mins; assay type: ADME, organism-based; details: in vivo, 2 h; how it was run: as §3
Liver [32] = experiment: Biodistribution in liver of Fischer 344 rat bearing rat 9L cells at 20 uCi, iv after 30 mins; assay type: ADME, organism-based; details: in vivo, 0.5 h; how it was run: as §3
Blood [33] = experiment: Biodistribution in blood of Fischer 344 rat bearing rat 9L cells at 20 uCi, iv after 60 mins; assay type: ADME, organism-based; details: in vivo, 1 h; how it was run: as §3
[34] = Ratio of drug level from tumor to brain of Fischer 344 rat bearing rat 9L cells at 20 uCi, iv after 60 mins; details: in vivo, 1 h
Kidney [35] = experiment: Biodistribution in kidney of Fischer 344 rat bearing rat 9L cells at 20 uCi, iv after 120 mins; assay type: ADME, organism-based; details: in vivo, 2 h; how it was run: as §3
Lung [36] = experiment: Biodistribution in lung of Fischer 344 rat bearing rat 9L cells at 20 uCi, iv after 120 mins; assay type: ADME, organism-based; details: in vivo, 2 h; how it was run: as §3
Blood [37] = experiment: Biodistribution in blood of Fischer 344 rat bearing rat 9L cells at 20 uCi, iv after 120 mins; assay type: ADME, organism-based; details: in vivo, 2 h; how it was run: as §3
Heart [38] = experiment: Biodistribution in heart of Fischer 344 rat bearing rat 9L cells at 20 uCi, iv after 120 mins; assay type: ADME, organism-based; details: in vivo, 2 h; how it was run: as §3
[39] = rat, in vivo, iv, 1 h; remark: listed apart in the source
[40] = Ratio of drug level from tumor to brain of Fischer 344 rat bearing rat 9L cells at 20 uCi, iv after 120 mins; assay type: ADME, organism-based; details: in vivo, 2 h
Kidney [41] = experiment: Biodistribution in kidney of Fischer 344 rat bearing rat 9L cells at 20 uCi, iv after 60 mins; assay type: ADME, organism-based; details: in vivo, 1 h; how it was run: as §3
Pancreas [42] = experiment: Biodistribution in pancreas of Fischer 344 rat bearing rat 9L cells at 20 uCi, iv after 120 mins; assay type: ADME, organism-based; details: in vivo, 2 h; how it was run: as §3
Kidney [43] = experiment: Biodistribution in kidney of Fischer 344 rat bearing rat 9L cells at 20 uCi, iv after 30 mins; assay type: ADME, organism-based; details: in vivo, 0.5 h; how it was run: as §3

SMILES: CN[C@](C)(CF)C(=O)O.Cl
Activity (9L [1]): 29%
Activity (9L [2]): 79%
Drug uptake (9L [3]): 2.76 %ID
Drug uptake (9L [4]): 3.87 %ID
Activity (9L [5]): 58%
Drug uptake (9L [6]): 1.62 %ID
Drug uptake (9L [7]): 0.82 %ID

SMILES: C[C@](N)(C[18F])C(=O)O.Cl
Drug uptake (Heart [8]): 0.34 % ID/g
Drug uptake (Blood [9]): 0.28 % ID/g
Drug uptake (Spleen [10]): 0.72 % ID/g
Drug uptake (Muscle tissue [11]): 0.52 % ID/g
Drug uptake (Lung [12]): 0.37 % ID/g
Drug uptake (Bone [13]): 0.23 % ID/g
Drug uptake [14]: 0.16 % ID/g
Drug uptake [15]: 2.46 % ID/g
Drug uptake (Bone [16]): 0.36 % ID/g
Drug uptake (Pancreas [17]): 2.05 % ID/g
Drug uptake (Pancreas [18]): 2.96 % ID/g
Drug uptake (Brain): 0.06 % ID/g
Drug uptake (Spleen [19]): 0.39 % ID/g
Drug uptake [20]: 0.17 % ID/g
Drug uptake [21]: 0.15 % ID/g
Drug uptake (Spleen [22]): 0.71 % ID/g
Drug uptake (Bone [23]): 0.26 % ID/g
Ratio [24]: 38.2
Drug uptake (Liver [25]): 0.65 % ID/g
Drug uptake (Muscle tissue [26]): 0.36 % ID/g
Drug uptake [27]: 2.82 % ID/g
Drug uptake (Heart [28]): 0.32 % ID/g
Drug uptake (Lung [29]): 0.4 % ID/g
Drug uptake (Muscle tissue [30]): 0.32 % ID/g
Drug uptake (Liver [31]): 0.32 % ID/g
Drug uptake (Liver [32]): 0.6 % ID/g
Drug uptake (Blood [33]): 0.25 % ID/g
Ratio [34]: 28.6
Drug uptake (Kidney [35]): 2.09 % ID/g
Drug uptake (Lung [36]): 0.23 % ID/g
Drug uptake (Blood [37]): 0.16 % ID/g
Drug uptake (Heart [38]): 0.23 % ID/g
Drug uptake [39]: 0.1 % ID/g
Ratio [40]: 27.5
Drug uptake (Kidney [41]): 2.96 % ID/g
Drug uptake (Pancreas [42]): 1.17 % ID/g
Drug uptake (Kidney [43]): 3.47 % ID/g

Drug uptake [39]: 0.26 % ID/g
SMILES: N[C@]1(C(=O)O)C[C@@H]([18F])C1 [FLUCICLOVINE F18]

Drug uptake [27]: 1.05 % ID/g
Ratio [34]: 0.8
Drug uptake [39]: 1.3 % ID/g
SMILES: OC[C@H]1O[C@@H](O)[C@H]([18F])[C@@H](O)[C@@H]1O [FLUDEOXYGLUCOSE-F18]
